Activity calls are given as the source filed them. No cut-off for these calls is given here.
Tests used:
[1] = target: T1, Calmodulin-1 (Homo sapiens, UniProt P0DP23); assay: Inhibition of human recombinant calmodulin assessed as inhibition of calmodulin-sensitive cAMP phosphodiesterase activation after 15 mins by spectrophotometric analysis
[2] = tested on: Aorta; assay: Vasorelaxant activity in Wistar rat endothelium-intact thoracic aortic ring assessed as inhibition of noradrenaline-induced contraction treated after noradrenaline challenge measured after 60 mins; assay type: functional, tissue-based; conditions: for IC50: 1 h
Procedure, shortened: (§1)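 Thoracic aortic rings (3–5 mm) from Wistar rats (200–300 g), endothelium intact or manually removed, were held in Krebs at 37 °C gassed O2/CO2 (9:1) at 3.0 g resting tension. Three NA (0.1 µM) primings were given; endothelium status was checked by carbachol (1 µM) relaxation. Rings precontracted with NA received compounds in quarter-log cumulative concentrations under isometric recording. n=6 animals.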

[3] = tested on: Aorta; assay: Vasorelaxant activity in Wistar rat endothelium-denuded thoracic aortic ring assessed as inhibition of noradrenaline-induced contraction treated after noradrenaline challenge measured after 60 mins; assay type: functional, tissue-based; conditions: for IC50: 1 h; procedure, shortened: as §1
[4] = tested on: Aorta; assay: Vasorelaxant activity in Wistar rat endothelium-intact thoracic aortic ring assessed as inhibition of noradrenaline-induced contraction treated after noradrenaline challenge measured after 60 mins relative to control; assay type: functional; conditions: 1 h
[5] = tested on: Aorta; assay: Vasorelaxant activity in Wistar rat endothelium-denuded thoracic aortic ring assessed as inhibition of noradrenaline-induced contraction treated after noradrenaline challenge measured after 60 mins relative to control; assay type: functional; conditions: 1 h
[6] = target: T1, Calmodulin-1; assay: Ratio of chlorpromazine IC50 to compound IC50 for human recombinant calmodulin
[7] = tested on: Aorta; assay: Vasorelaxant activity in Wistar rat endothelium-intact thoracic aortic ring assessed as inhibition of noradrenaline-induced contraction treated after noradrenaline challenge measured after 60 mins in presence of chlorpromazine; assay type: functional, tissue-based
Procedure, shortened: (§2)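 Rat aortic rings (endothelium intact or denuded) in 37 °C Krebs under 3.0 g tension were preincubated with chlorpromazine (1 µM). They were then contracted with NA, and compound was added in quarter-log cumulative concentrations while isometric tension was recorded. n=6 animals.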

[8] = tested on: Aorta; assay: Vasorelaxant activity in Wistar rat endothelium-denuded thoracic aortic ring assessed as inhibition of noradrenaline-induced contraction treated after noradrenaline challenge measured after 60 mins in presence of chlorpromazine; assay type: functional, tissue-based; procedure, shortened: as §2
[9] = target: T1, Calmodulin-1; assay: Inhibition of calmodulin assessed as inhibition of calmodulin-calcium-PDE1 complex formation
Procedure, shortened: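 Human recombinant CaM (0.08 µg) was preincubated 30 min with 0.015 units bovine-brain PDE1 and 0.063 units 5'-nucleotidase in Tris–HCl/imidazole buffer with Mg acetate, 2.5 mM CaCl2 and BSA, pH 7.0. Compounds at 0.5–65 µM in ACN/water (1:1) were added for 30 min. cAMP started a 15-min reaction, and malachite green read phosphate at 700 nm. IC50 came from hyperbolic fit, n≥6.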

[10] = target: T1, Calmodulin-1; assay: Inhibition of calmodulin assessed as inhibition of calmodulin-calcium-[…] complex formation

SMILES	inhibition [1]	inhibition [2]	IC50 [2]	inhibition [3]	IC50 [3]	Emax [4]	Emax [5]	IC50 [1]	Ratio IC50 [6]	Activity [7]	Activity [8]	IC50 [9]	IC50 [10]
O=C1C[C@@H](c2ccc(O)cc2)Oc2cc(O)cc(O)c21	Dose-dependent effect												
O=c1cc(-c2ccccc2)oc2ccc(O)cc12 [6-HYDROXYFLAVONE]	Dose-dependent effect	Dose-dependent effect	20.8 µM	Dose-dependent effect	112 µM	105%	51.8%	5.17 µM	3.89	Active	Active		
O=c1cc(-c2ccccc2)oc2cc(O)ccc12 [7-HYDROXYFLAVONE]	Dose-dependent effect	Dose-dependent effect	37.8 µM	Dose-dependent effect	167 µM	80.6%	40.4%	37.1 µM	0.54				
C[N+](C)(C)CCOC(N)=O [CARBACHOL]			0.79 µM			88.6%							
O=c1cc(-c2ccccc2)oc2cc(O)cc(O)c12 [CHRYSIN]	Dose-dependent effect	Dose-dependent effect	75.7 µM	Dose-dependent effect	107 µM	44.8%	16%	33.4 µM	1.03				
O=c1cc(-c2ccccc2)oc2ccccc12 [FLAVONE]	Dose-dependent effect	Dose-dependent effect	46 µM	Dose-dependent effect	203 µM	98.6%	81%	102 µM	0.34				
O=c1c(O)c(-c2ccccc2)oc2ccccc12 [FLAVONOL]	Dose-dependent effect	Dose-dependent effect	204 µM	Dose-dependent effect	248 µM	67.8%	29.8%	55.2 µM	0.36				
COc1ccc([C@@H]2CC(=O)c3c(O)cc(O[C@@H]4O[C@H](CO[C@@H]5O[C@@H](C)[C@H](O)[C@@H](O)[C@H]5O)[C@@H](O)[C@H](O)[C@H]4O)cc3O2)cc1O [HESPERIDIN]												74 µM	70 µM
COC(=O)C1=C(C)NC(C)=C(C(=O)OC)C1c1ccccc1[N+](=O)[O-] [NIFEDIPINE]					0.02 µM		102%						
O=c1c(O)c(-c2ccc(O)c(O)c2)oc2cc(O)cc(O)c12 [QUERCETIN]	Dose-dependent effect	Dose-dependent effect	162 µM	Dose-dependent effect	222 µM	83.2%	43.2%	13 µM	2.82				
